From ChEMBL document CHEMBL1137736, “Substituted quinolinyl chalcones and quinolinyl pyrimidines as a new class of anti-infective agents” (Eur J Med Chem, 2009) come the findings set out here.

Data set [1] has as its system Mycobacterium tuberculosis. In words: Antitubercular activity against Mycobacterium tuberculosis H37Rv after 4 weeks by serial twofold dilution method. The data set is classed as functional. In outline: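 Serial twofold dilutions of a 1.0 mg/mL DMSO stock were incorporated into Middlebrook 7H10 agar slants with OADC. H37Rv grown on Lowenstein–Jensen medium was harvested in N-saline with 0.05% Tween-80 and dispersed with glass beads into a single-cell suspension. The working inoculum was 2 107 cfu/mL. MIC was the lowest concentration giving complete growth inhibition.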

The test system of a further data set is Vero. The data set is described as follows: Cytotoxicity against african green monkey Vero cells after 24 hrs by MTS assay. Particulars: chlorocebus sabaeus. Format: cell-based. In a few lines:
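VERO cells seeded at 10^4 cells/well in MEM with antibiotics and 10% FBS, incubated 24 h (37 C, 5% CO2). Medium then replaced by 5% FBS, antibiotic-free medium with compound or DMSO for 24 h. MTS added and A490 read after 2 h, with DMSO wells as 100% survival. Toxic means 50% inhibition at 10-fold the MIC.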

The next data set relates to Plasmodium falciparum. In words: Antimalarial activity as inhibition of schizont maturation against Plasmodium falciparum NF54 after 36 - 40 hrs. The data set is classed as functional. In outline: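 P. falciparum NF-54 kept in RPMI-1640 with 25 mM HEPES, 1% D-glucose, 0.23% sodium bicarbonate and 10% heat-inactivated human serum. Compounds tested in duplicate at 0.25–[…] in 96-well microassay with parasitized cells, 37 C, candle jar, 36–40 h. Giemsa-stained smears scored for ring maturation to schizonts. MIC is lowest concentration blocking complete schizont maturation.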

Data set [2] in a line: Cytotoxicity against mouse BMDM cells after 5 days by MTS assay. Format: cell-based. Particulars: 120 h. In outline:
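Mouse bone-marrow-derived macrophages plated at 10^5 cells/well in DMEM with antibiotics, 10% FBS, 15% (v/v) L-929 conditioned supernatant and non-essential amino acids. After compound exposure, incubated 5 days at 37 C, 5% CO2. MTS added and A490 read after 2 h, with DMSO wells as 100% survival. Toxic means 50% inhibition at 10-fold the MIC.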
(Tetrazolium dyes change colour on reduction, which living cells bring about.)

SMILES strings stand for the structures. ≈ marks a conversion by molar mass, not a printed value. Calls of active or inactive are those of the source. The rule behind the calls is not given here.

The MIC is the lowest concentration that inhibits growth of the organism.

Take `COc1ccc(OC)c(/C=C/C(=O)c2ccc(Nc3ccnc4cc(Cl)ccc34)cc2)c1`: the MIC in data set [1] (672 h) is 3.12 µg/mL (≈ 7.01 µM). Further, the Activity result (in the data set on Vero; in data set [2]) was “Non-toxic” throughout. In addition, the MIC entry in the data set on Plasmodium falciparum was “inactive”.
`COc1cc(-c2cc(-c3ccc(Nc4ccnc5cc(Cl)ccc45)cc3)nc(N)n2)cc(OC)c1OC` registered an MIC in data set [1] (672 h) of 12.5 µg/mL (≈ 24.3 µM). Moreover, the MIC result with Plasmodium falciparum was “inactive”.
Taken in the same sequence, the figures for `Nc1nc(-c2ccc(Nc3ccnc4cc(Cl)ccc34)cc2)cc(-c2ccco2)n1` were 12.5 µg/mL (≈ 30.2 µM) and “inactive”.
`COc1ccc(-c2cc(-c3ccc(Nc4ccnc5cc(Cl)ccc45)cc3)nc(N)n2)cc1`: the MIC result in data set [1] was “inactive”. For the same molecule, the MIC against Plasmodium falciparum worked out at 2 µg/mL (≈ 4.41 µM).
On to `CSc1ccc(-c2cc(-c3ccc(Nc4ccnc5cc(Cl)ccc45)cc3)nc(N)n2)cc1`, for which the MIC entry in data set [1] is “inactive”. This molecule had an MIC with Plasmodium falciparum of 1 µg/mL (≈ 2.13 µM).
Molecule `O=C(/C=C/c1ccc(Cl)cc1)c1ccc(Nc2ccnc3cc(Cl)ccc23)cc1` came in with a minimal inhibitory concentration (MIC) in data set [1] (672 h) of 6.25 µg/mL (≈ 14.9 µM). The MIC result in the data set with Plasmodium falciparum was “inactive”.
In data set [1] (672 h), `COc1cccc(/C=C/C(=O)c2ccc(Nc3ccnc4cc(Cl)ccc34)cc2)c1OC` had an MIC of 3.12 µg/mL (≈ 7.01 µM). For the same molecule, the Activity entry (in the data set on Vero; in data set [2]) was “Non-toxic” in each case. In addition, the MIC result with Plasmodium falciparum was “inactive”.
As for `NC(=O)c1cnccn1` [PYRAZINAMIDE], the MIC in data set [1] (672 h) stood at 50 µg/mL (≈ 406 µM). The Activity entry (in the data set with Vero; in data set [2]) was “Non-toxic” in each case.
On to `CCN(CC)CCCC(C)Nc1ccnc2cc(Cl)ccc12` (stereo unspecified) [CHLOROQUINE], for which inhibition of growth in the data set on Plasmodium falciparum (MIC) required 0.125 µg/mL (≈ 0.391 µM).
On to `CC(C)c1ccc(-c2cc(-c3ccc(Nc4ccnc5cc(Cl)ccc45)cc3)nc(N)n2)cc1`, for which the minimal inhibitory concentration (MIC) in data set [1] (672 h) was determined as 6.25 µg/mL (≈ 13.4 µM); against Plasmodium falciparum, 1 µg/mL (≈ 2.15 µM).
For the molecule `Nc1nc(-c2ccc(Nc3ccnc4cc(Cl)ccc34)cc2)cc(-c2cccnc2)n1`, the MIC entry in data set [1] was “inactive”. The same molecule showed a minimum inhibitory concentration (MIC) against Plasmodium falciparum of 1 µg/mL (≈ 2.35 µM).
